NPY-Y2 antag = NPY-Y2 receptor antagonists, primary screen, cell-based; Neuropeptide Y receptor type 2 (Homo sapiens), P49146; NPY-Y2 expressing cells, antagonist mode; inhibition, % at 2.7 µM; 140,000 tested, 0.99% active; AID 793, 2007; in the data active means inhibition above about 17%
Target sequence (P49146 whole entry, looked up): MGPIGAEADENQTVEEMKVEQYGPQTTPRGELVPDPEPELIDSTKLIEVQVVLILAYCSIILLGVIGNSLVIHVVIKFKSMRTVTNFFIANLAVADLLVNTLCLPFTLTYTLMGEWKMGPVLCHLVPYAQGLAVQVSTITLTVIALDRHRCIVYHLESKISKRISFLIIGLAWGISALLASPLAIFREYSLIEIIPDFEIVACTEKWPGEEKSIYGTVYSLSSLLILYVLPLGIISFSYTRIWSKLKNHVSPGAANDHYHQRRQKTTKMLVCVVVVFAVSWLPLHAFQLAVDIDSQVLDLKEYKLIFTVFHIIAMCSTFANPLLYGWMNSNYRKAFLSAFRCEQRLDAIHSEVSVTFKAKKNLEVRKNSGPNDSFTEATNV
NPY-Y1 antag = NPY-Y1 receptor antagonists, primary screen, cell-based. HEK293-CNG Y1 cells, membrane potential fluorescence; NPY at EC95, then isoproterenol. inhibition, % at 3.6 µM. 200,000 tested, 1% active;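 active means inhibition above the campaign mean inhibition of all tested compounds plus 3 SD, cut at about 20% in these data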
Target sequence (P25929 whole entry, looked up): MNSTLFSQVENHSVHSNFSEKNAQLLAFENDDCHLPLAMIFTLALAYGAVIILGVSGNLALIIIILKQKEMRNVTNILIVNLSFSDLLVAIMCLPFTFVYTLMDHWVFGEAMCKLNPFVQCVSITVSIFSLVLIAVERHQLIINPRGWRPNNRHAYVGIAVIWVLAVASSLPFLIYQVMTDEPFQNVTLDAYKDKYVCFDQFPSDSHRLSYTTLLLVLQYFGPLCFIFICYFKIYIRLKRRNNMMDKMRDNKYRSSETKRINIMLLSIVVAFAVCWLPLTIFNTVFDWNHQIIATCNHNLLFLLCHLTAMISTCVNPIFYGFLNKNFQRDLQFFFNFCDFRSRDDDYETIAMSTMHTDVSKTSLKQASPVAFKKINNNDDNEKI
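Material: HEK293 cells with Y1 receptor plus CNG channel; times: compound incubation 1 h at room temperature, readout 45 min post-stimulation; signal: fluorescence, membrane potential probe; read-out basis: fluorescence ratio normalized to % inhibition between controls; benchmarks: full-block control isoproterenol-only wells, zero-block control NPY plus isoproterenol wells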
NPY1 pot ag = NPY-Y1 receptor potentiators or agonists, primary screen, cell-based. Neuropeptide Y receptor type 1 (Homo sapiens), P25929. NPY-Y1 expressing cells, potentiator/agonist activation. activation, % at 3.6 µM. 220,000 tested, 0.37% active; in the data active means activation above about 33%, passing the limit was not always enough;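 further: cells stimulated with NPY at EC10 then isoproterenol at EC100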
NPY2 pot ag = NPY-Y2 potentiators or agonists, primary screen, cell-based; Neuropeptide Y receptor type 2 (Homo sapiens), P49146; cells expressing NPY-Y2, potentiator/agonist read-out; activation, % at 3.6 µM; 220,000 tested, 0.45% active; AID 1359, 2008; in the data active means activation above about 27%;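 further: cells stimulated with NPY near EC25 plus isoproterenol at EC100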
NPY-Y2 pot conf = NPY-Y2 potentiators or agonists, confirmation, cell-based. 450 tested, 20% active. cell-based NPY-Y2 potentiator/agonist assay. shares compounds with NPY2 pot ag. AID 1539, 2009. activation, % at 3.6 µM; in the data active means activation above about 33%
NPY-Y1 potentiator = NPY-Y1 potentiators or agonists, counter-screen for NPY-Y2 potentiator project, cell-based, fluorescence | shares compounds with NPY2 pot ag | Y1 HEK293-CNG cells, membrane potential fluorescence | activation, % at 3.6 µM | 450 tested, 20% active; in the data active means activation above about 45%;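 further: cells stimulated with submaximal NPY then isoproterenol with phosphodiesterase inhibitor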
NPY-Y1 ag 2 = NPY-Y1 direct agonists, selectivity assay for NPY-Y2 potentiator project, cell-based, fluorescence | AID 1702, 2009 | HEK293 Y1-CNGC, membrane potential fluorescence, agonism | activation, % at 3.6 µM | shares compounds with NPY2 pot ag | 450 tested, 37% active;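 active means activation above the mean of DMSO-only control wells plus 3 SD, cut at about 18% in these data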;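 further: cells stimulated with 1 µM isoproterenol plus the PDE inhibitor Ro 20-1724; Y1 agonists lower the membrane potential dye signal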
CNGC inhibitor = CNGC cAMP sensor activity inhibitors, counter-screen for NPY-Y2 potentiator project, cell-based, HEK293-CNG parental, membrane potential fluorescence; shares compounds with NPY2 pot ag; AID 1703, 2009; 450 tested, 32% active; inhibition, % at 3.6 µM; isoproterenol cAMP;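 active means inhibition above the control-well mean plus 3 SD of those wells, cut at about 22% in these data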
NPY-Y2 ag 2 = NPY-Y2 direct agonists, counter-screen for NPY-Y2 potentiator project, cell-based, fluorescence | shares compounds with NPY2 pot ag | 450 tested, 56% active | activation, % at 3.6 µM | HEK293 Y2/CNGC cells, membrane potential fluorescence, agonist mode | AID 1710, 2009;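 active means activation above the mean of solvent-only control wells plus 3 SD, cut at about 10% in these data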;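 further: cells stimulated by isoproterenol with no NPY added so direct agonism is tested; agonism lowers probe fluorescence through less cAMP and CNG channel opening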
Large screens that a line does not name were inactive (follow-up assays come after a bar, where shown). Shown are actives, neighbours in structure and some others; about 1.9% of the full set was active somewhere.

O=C(O)C1CC=CCC1C(=O)N1CCN(c2nc(-c3ccccc3)c3ccccc3n2)CC1 (stereo not given)	NPY2 pot ag 37 | NPY-Y2 pot conf inactive | NPY-Y1 potentiator inactive | NPY-Y1 ag 2 18 | CNGC inhibitor inactive | NPY-Y2 ag 2 14
Oc1ccc(-c2nc3ccc4ccccc4c3c3c2CCC3)cc1O	none
CC(=O)c1c(C)[nH]c(C(=O)OCc2ccccc2F)c1C	NPY2 pot ag 29 (no result: NPY-Y2 antag) | NPY-Y2 pot conf inactive | NPY-Y1 potentiator inactive | NPY-Y1 ag 2 inactive | CNGC inhibitor 27 | NPY-Y2 ag 2 25
CN(C)c1ccc([C@@H]2[C@@H]([N+](=O)[O-])[C@H]3C=Cc4ccccc4N3[C@H]2C(=O)c2ccc(Cl)cc2)cc1	none
CCOC(=O)c1nc(Nc2ccc(Nc3ccccc3)cc2)c2ccccc2n1	NPY2 pot ag 33 (no result: NPY-Y2 antag) | NPY-Y2 pot conf 35 | NPY-Y1 potentiator inactive | NPY-Y1 ag 2 inactive | CNGC inhibitor inactive | NPY-Y2 ag 2 33
Cc1c(CN(C)C)c2c(n1Cc1ccccc1)C(=O)c1ccc(Br)cc1-2	NPY2 pot ag 28 | NPY-Y2 pot conf inactive | NPY-Y1 potentiator inactive | NPY-Y1 ag 2 35 | CNGC inhibitor 24 | NPY-Y2 ag 2 29
COc1ccc(CCNc2ccc(N3C(=O)CC(C)C3=O)cc2[N+](=O)[O-])cc1OC (stereo not given)	NPY2 pot ag 37 (no result: NPY-Y2 antag) | NPY-Y2 pot conf inactive | NPY-Y1 potentiator inactive | NPY-Y1 ag 2 inactive | CNGC inhibitor inactive | NPY-Y2 ag 2 inactive
CN(Cc1ccccc1)C(=O)COC(=O)c1cc(NS(=O)(=O)c2cccs2)ccc1O	NPY2 pot ag 35 (no result: NPY-Y2 antag) | NPY-Y2 pot conf inactive | NPY-Y1 potentiator inactive | NPY-Y1 ag 2 inactive | CNGC inhibitor inactive | NPY-Y2 ag 2 inactive
O=C(NC1CCCC1)C(c1cccnc1)N(CCc1ccccc1)C(=O)c1ccco1 (stereo not given)	none (no result: NPY-Y2 antag)
CC1CCCCC1NS(=O)(=O)c1ccc(S(=O)(=O)NCc2ccncc2)cc1 (stereo not given)	NPY2 pot ag 37 | NPY-Y2 pot conf inactive | NPY-Y1 potentiator inactive | NPY-Y1 ag 2 inactive | CNGC inhibitor inactive | NPY-Y2 ag 2 inactive
COC(=O)CC/C(O)=C1\C(=O)CC(C)(C)CC1=NCCc1nc2ccccc2[nH]1	none (no result: NPY-Y2 antag)
CCOC(=O)c1ccc(Nc2nc(C(=O)OCC)nc3ccccc23)cc1	none
CN(C)C(=O)Nc1ccccc1	none (no result: NPY-Y2 antag, NPY-Y1 antag)
CCCc1cc(-c2[nH]ncc2-c2ccc(C(=O)OCC)o2)c(O)cc1O	NPY2 pot ag 41 | NPY-Y2 pot conf inactive | NPY-Y1 potentiator inactive | NPY-Y1 ag 2 inactive | CNGC inhibitor inactive | NPY-Y2 ag 2 22
COc1cccc(C(=O)Nc2ccc(F)cc2F)c1	none
COc1ccccc1NC(=O)c1ccccc1C(=O)O	none (no result: NPY-Y2 antag)
CCc1ccc(C(=O)NN(C(=O)c2ccc(CC)cc2)C(C)(C)C)cc1	NPY2 pot ag 35 | NPY-Y2 pot conf 44 | NPY-Y1 potentiator 61 | NPY-Y1 ag 2 58 | CNGC inhibitor 47 | NPY-Y2 ag 2 34
Fc1ccc(NC(=S)N2CCCN(c3ccc(C(F)(F)F)cn3)CC2)c(F)c1	NPY2 pot ag 43 (no result: NPY-Y2 antag, NPY-Y1 antag) | NPY-Y2 pot conf inactive | NPY-Y1 potentiator inactive | NPY-Y1 ag 2 inactive | CNGC inhibitor inactive | NPY-Y2 ag 2 inactive
Cn1c(-c2ccc3c(c2)OCO3)cnc1NCc1ccccc1	none
O=C(Nc1ccccc1C(=O)N1CCCC1)c1ccc(Cl)c([N+](=O)[O-])c1	NPY2 pot ag 28 (no result: NPY-Y2 antag) | NPY-Y2 pot conf inactive | NPY-Y1 potentiator inactive | NPY-Y1 ag 2 inactive | CNGC inhibitor inactive | NPY-Y2 ag 2 10
O=C1C2CC=CCC2C(=O)N1c1ccc(NCCc2ccc(O)cc2)c([N+](=O)[O-])c1 (stereo not given)	NPY2 pot ag 46 | NPY-Y2 pot conf inactive | NPY-Y1 potentiator inactive | NPY-Y1 ag 2 inactive | CNGC inhibitor inactive | NPY-Y2 ag 2 13
Cc1ccc(C)c2nc3sc(C(=O)O)cc3cc12	none (no result: NPY-Y2 antag)
O=C(NCCc1cccc(F)c1)/C(=C/c1cccnc1)NC(=O)c1ccccc1	none
Cc1cc(Nc2ccccc2)nc(-c2ccccc2O)n1	NPY2 pot ag 34 | NPY-Y2 pot conf 37 | NPY-Y1 potentiator inactive | NPY-Y1 ag 2 29 | CNGC inhibitor 27 | NPY-Y2 ag 2 37
O=C(c1ccco1)N1CCN(C(=O)c2sccc2-c2ccccc2)CC1	NPY2 pot ag 27 | NPY-Y2 pot conf inactive | NPY-Y1 potentiator inactive | NPY-Y1 ag 2 inactive | CNGC inhibitor inactive | NPY-Y2 ag 2 inactive
O=C(N1CCN(c2ccc(F)cc2)CC1)C12CC3CC(CC(C3)C1)C2	none
O=C(NCc1ccccc1Cl)NCc1ccccc1Cl	NPY2 pot ag 99 (no result: NPY-Y2 antag, NPY-Y1 antag) | NPY-Y2 pot conf inactive | NPY-Y1 potentiator inactive | NPY-Y1 ag 2 inactive | CNGC inhibitor inactive | NPY-Y2 ag 2 inactive
O=C1C2CC=CCC2C(=O)N1c1ccc(NCCc2ccc(Cl)cc2)c([N+](=O)[O-])c1 (stereo not given)	none
CSc1ncccc1C(=O)Nc1ccc2nc(C)sc2c1	NPY2 pot ag 105 (no result: NPY-Y2 antag, NPY-Y1 antag) | NPY-Y2 pot conf inactive | NPY-Y1 potentiator inactive | NPY-Y1 ag 2 inactive | CNGC inhibitor inactive | NPY-Y2 ag 2 inactive
COCCCn1c(O)c(/C=C2\N=C(C#N)C(=Nc3ccc(C)cc3)O2)sc1=S	NPY2 pot ag 37 (no result: NPY-Y2 antag, NPY-Y1 antag) | NPY-Y2 pot conf inactive | NPY-Y1 potentiator inactive | NPY-Y1 ag 2 inactive | CNGC inhibitor inactive | NPY-Y2 ag 2 27
CS(=O)(=O)NCc1nnc(SCc2ccc(C(F)(F)F)cc2)o1	NPY2 pot ag 102 (no result: NPY-Y2 antag, NPY-Y1 antag) | NPY-Y2 pot conf inactive | NPY-Y1 potentiator inactive | NPY-Y1 ag 2 inactive | CNGC inhibitor inactive | NPY-Y2 ag 2 inactive
O=C(CCl)NC(=O)NC12CC3CC(CC(C3)C1)C2	NPY2 pot ag 41 | NPY-Y2 pot conf inactive | NPY-Y1 potentiator 49 | NPY-Y1 ag 2 35 | CNGC inhibitor inactive | NPY-Y2 ag 2 27
CCOC(=O)C(CCCP(=O)(c1ccccc1)c1ccccc1)(NC(C)=O)C(=O)OCC	none (no result: NPY-Y2 antag, NPY-Y1 antag)
